Series [1] deals with LPS-induced NO production in RAW 264.7 macrophages (Nitric oxide synthase). As to the kind of experiment: Griess assay of LPS-induced NO production in RAW 264.7 macrophages. In kind it is cell-based. The note with it: read-out: NOS- IC50 value, LPS-prompted RAW264.7 macrophages, 24h incubations, n=4. A digest of the protocol:
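LPS-stimulated RAW264.7 macrophages exposed to the test compound; NO read by Griess assay. IC50 calculated within the tested dose range. Indomethacin used as reference. Data are mean ± SD of 4 independent replicates.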
In general terms: The Griess reaction detects nitrite, a stable product of nitric oxide.

Series [2] in a line: DPPH radical scavenging assay. The note with it: 30 minutes incubations; n=4.
The test system of series [3] is breast MCF7 cancer cell line. As to the kind of experiment: SRB antiproliferative assay, MCF7. In kind it is cell-based.
Series [4] relates to colorectal HT29 cancer cell line. The series can be described thus: SRB antiproliferative assay, HT29. Type of series: cell-based.
Series [5] has as its system Leukaemia K562 cancer cell line. As to the kind of experiment: SRB antiproliferative assay, K562. Type of series: cell-based.

Values joined by “and” are separate entries in the source; they are usually repeats but may differ in a detail not shown here. Identical values can stand only once. Like-named read-outs stand apart in the source and are kept apart here.

For the compound `COc1ccc2c(c1)c(CC(=O)O)c(C)n2C(=O)c1ccc(Cl)cc1` [Indomethacin], the IC50 is 120 µM and 42.8 µg/mL in series [1] (Mus musculus, RAW264.7, 24 h); 119 ± 3.02 µM in series [1].
For `O=C1O[C@H]([C@@H](O)CO)C(O)=C1O` [Ascorbic acid], the “DPPH radical scavenging IC50 value” in series [2] was “(21.83±1.10) μg/mL”.
Regarding `N.N.[Cl][Pt][Cl]` [Cisplatin], the IC50 in series [3] (read-out: Cytotoxicity (as of %Control) IC50 value, MCF7, 72 h incubations, n=4) was determined as 28.1 ± 4.4 µM; in series [3] (read-out: Cytotoxicity (as of %Control) IC50 value, MCF7, 72 h incubations, n=4, listed as cisplatin) it was 28 µM; in series [4] (read-out: Cytotoxicity (as of %Control) IC50 value, HT29, 72 h incubations, n=4), 45.1 ± 7.9 µM; in series [4] (read-out: Cytotoxicity (as of %Control) IC50 value, HT29, 72 h incubations, n=4, listed as cisplatin) it was 45 µM; in series [5] (read-out: Cytotoxicity (as of %Control) IC50 value, K562, 72 h incubations, n=4, NI is lack of cytotoxicity within the tested 0.1-200 μg/mL range), 180 ± 21 µM; in series [5] (read-out: Cytotoxicity (as of %Control) IC50 value, K562, 72 h incubations, n=4, NI is lack of cytotoxicity within the tested 0.1-200 μg/mL range, listed as cisplatin), 180 µM.

Values taken from article PMC9587871 (Asian Pacific Journal of Cancer Prevention : APJCP, 2022).
